Test results taken from ChEMBL document CHEMBL1143201 (Bioorg Med Chem, 2008).
pIC50: −log10 of the molar value. Activity calls are given as the source filed them. The rule behind the calls is not given here.

How the values were obtained:
Type in all cases: cell-based
[1] = target: T1, Muscarinic acetylcholine receptor M1 (Homo sapiens, UniProt P11229); experiment: (§1) Displacement of [3H]NMS from human muscarinic M1 receptor expressed in CHO cells by wash-resistant binding method
T1 sequence (P11229 whole entry): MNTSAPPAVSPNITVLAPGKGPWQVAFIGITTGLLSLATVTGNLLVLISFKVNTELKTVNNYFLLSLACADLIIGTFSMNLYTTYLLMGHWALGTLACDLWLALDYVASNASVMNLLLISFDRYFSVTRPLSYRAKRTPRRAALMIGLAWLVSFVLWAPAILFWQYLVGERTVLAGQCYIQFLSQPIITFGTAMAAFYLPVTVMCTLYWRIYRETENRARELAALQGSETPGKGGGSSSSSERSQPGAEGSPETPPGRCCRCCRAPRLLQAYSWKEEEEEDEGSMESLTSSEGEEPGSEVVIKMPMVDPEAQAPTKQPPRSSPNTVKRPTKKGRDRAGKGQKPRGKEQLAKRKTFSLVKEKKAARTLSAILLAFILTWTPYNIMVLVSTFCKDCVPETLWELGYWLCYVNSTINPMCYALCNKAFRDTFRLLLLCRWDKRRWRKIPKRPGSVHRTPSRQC
Method in brief: (§2)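 Human M1-transfected CHO cells in Hepes buffer were preincubated with test ligand. Each wash was a ~50-volume buffer dilution and centrifugation, done three times in all. Washed cells were resuspended, given [3H]NMS, and incubated 1 h at 37 °C. Bound radioactivity was then taken by filtration and scintillation counting; pIC50 derived.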

[2] = target: T1, Muscarinic acetylcholine receptor M1; experiment: Displacement of [3H]NMS from human muscarinic M1 receptor expressed in CHO cells in continuous presence of radioligand
Method in brief: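 CHO cells stably expressing human M1 receptor, grown in DMEM with 10% bovine calf serum and geneticin, trypsinized 4 days after subculture and washed into Hepes buffer. Cells incubated 1 h at 37 °C with 0.14–0.20 nM [3H]NMS plus increasing analog concentrations. Atropine defined nonspecific binding. Ended by rapid GF/B filtration and ice-cold saline washes, then scintillation counting; pIC50 reported.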

[3] = target: T2, Muscarinic acetylcholine receptor M1 (Homo sapiens) (UniProt P11229); experiment: as §1; method in brief: as §2
T2 sequence (whole entry): T1 sequence (P11229 whole entry)

[4] = target: T1, Muscarinic acetylcholine receptor M1; experiment: Displacement of [3H]NMS from human muscarinic M1 receptor expressed in CHO cells at pH 6 in continuous presence of radioligand
Method in brief: (§3)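 CHO cells stably transfected with human M1 gene, grown in DMEM with 10% bovine calf serum and geneticin, harvested by mild trypsinization 4 days after subculture, washed in Hepes medium. Buffer acidified to pH 6.0 or set to pH 8.0. Cells incubated 1 h at 37 °C with 0.14–0.20 nM [3H]NMS plus increasing analog concentrations. Nonspecific binding defined with 10 µM atropine. Filtration, saline washes, scintillation counting; pIC50 derived.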

[5] = target: T1, Muscarinic acetylcholine receptor M1; experiment: (§4) Displacement of [3H]NMS from human muscarinic M1 receptor expressed in CHO cells at pH 6 by wash-resistant binding method
Method in brief: (§5)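 Washout paradigm run in binding buffer acidified to pH 6.0, on CHO cells stably carrying human M1 receptor. After ligand preincubation, cells went through three rounds of ~50-volume dilution plus centrifugation, then resuspension with [3H]NMS for 1 h at 37 °C. Residual bound label was measured by filtration and scintillation counting; pIC50 derived.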

[6] = target: T1, Muscarinic acetylcholine receptor M1; experiment: Displacement of [3H]NMS from human muscarinic M1 receptor expressed in CHO cells at pH 8 in continuous presence of radioligand; method in brief: as §3
[7] = target: T1, Muscarinic acetylcholine receptor M1; experiment: Displacement of [3H]NMS from human muscarinic M1 receptor expressed in CHO cells at pH 8 by wash-resistant binding method
Method in brief: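 Human M1-transfected CHO cells preincubated with increasing analog concentrations in pH 8.0 buffer. Each wash is ~50 vol buffer dilution then centrifugation, done three times in total. Pellet resuspended in buffer with [3H]NMS for 1 h at 37 °C. Bound radioactivity collected by rapid filtration and scintillation counting. Result expressed as pIC50 of residual inhibition.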

[8] = target: T2, Muscarinic acetylcholine receptor M1 (Homo sapiens); experiment: as §4; method in brief: as §5

Compound | pIC50 [1] | pIC50 [2] | Activity [3] | other results
CN1CCC=C(c2nsnc2OCCCN)C1 | 4.83 | 6.79 |  | 
CN1CCC=C(c2nsnc2OCCCCO)C1 |  | 6.51 | inactive | 
CCOC(=O)CCCCOc1nsnc1C1=CCCN(C)C1 |  | 7.23 | inactive | 
CN1CCC=C(c2nsnc2OCCCCCCN)C1 | 5.40 | 6.19 |  | 
CNCCCCOc1nsnc1C1=CCCN(C)C1 |  | 5.15 | inactive | 
CN1CCC=C(c2nsnc2OCCCCn2ccnc2)C1 | 4.28 | 6.06 |  | pIC50 [4]: 5.64; Activity [8]: inactive; pIC50 [6]: 6.06; pIC50 [7]: 4.27
CN1CCC=C(c2nsnc2OCCCCCN)C1 | 4.35 | 5.72 |  | 
CN1CCC=C(c2nsnc2OCCCCN)C1 |  | 4.11 | inactive | 

The next lines start with results.

pIC50 [1] | pIC50 [2] | Activity [3] | Compound | other results
5.67 | 7.43 |  | CN1CCC=C(c2nsnc2OCC#Cc2ccccc2)C1 | 
4.54 | 6.56 |  | CN1CCC=C(c2nsnc2OCCCCn2cccc2)C1 | pIC50 [4]: 6.39; pIC50 [5]: 4.40; pIC50 [6]: 6.66; pIC50 [7]: 4.92
3.96 | 6.00 |  | CN1CCC=C(c2nsnc2OCCN)C1 | 
 | 7.28 | inactive | CCCOc1nsnc1C1=CCCN(C)C1 | 
 | 5.42 | inactive | CN1CCC=C(c2nsnc2OCCCO)C1 | 
 | 6.85 | inactive | CCOc1nsnc1C1=CCCN(C)C1 | 
 | 5.97 | inactive | CN1CCC=C(c2nsnc2OCCO)C1 | 
 | 6.21 | inactive | CN1CCC=C(c2nsnc2OCC(=O)O)C1 | 
